Test results as given in ChEMBL document CHEMBL1955795, “Efficient synthesis and biological evaluation of proximicins A, B and C” (Bioorg Med Chem, 2012).
In brackets after ≈: the same amount, converted by molar mass. Activity calls are given as the source filed them. No cut-off for these calls is given here.

What was measured:
[1] = test system: Staphylococcus aureus; experiment: Antimicrobial activity against epidemic methicillin-resistant Staphylococcus aureus 16 after 24 hrs by MTT assay; assay type: functional; conditions: Staphylococcus aureus, 16, 24 h
Summary of the method: (§1)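 Broth microdilution MIC in cation-adjusted Mueller-Hinton broth adjusted to 20 mg/L Ca²⁺ and 10 mg/L Mg²⁺. Strains grown on nutrient agar 24 h at 37 °C before testing. Inoculum of 5 × 10⁵ cfu prepared in normal saline against a 0.5 McFarland standard, added to wells and incubated at 37 °C. MTT (5 mg/mL methanolic solution) added for 20 min. Yellow-to-dark-blue colour change indicated growth. MIC = lowest concentration with no growth.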

[2] = test system: Staphylococcus aureus; experiment: Antimicrobial activity against Staphylococcus aureus SA 1199B over-expressing NorA MDR efflux pump after 24 hrs by MTT assay; assay type: functional; summary of the method: as §1
[3] = test system: Staphylococcus aureus; experiment: Antimicrobial activity against Staphylococcus aureus […] after 24 hrs by MTT assay; assay type: functional; summary of the method: as §1
[4] = test system: Enterococcus faecalis; experiment: Antimicrobial activity against Enterococcus faecalis NCTC 12697 after 24 hrs by MTT assay; assay type: functional; conditions: NCTC 12697, 24 h
Summary of the method: (§2)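 Broth microdilution MIC in cation-adjusted Mueller-Hinton broth supplemented to 20 mg/L Ca2+ and 10 mg/L Mg2+. Strains grown on nutrient agar 24 h at 37 °C. Inoculum of 5 × 10⁵ cfu set in normal saline against a 0.5 McFarland standard. Plates incubated at 37 °C, then MTT (5 mg/mL methanolic, 20 µL) added for 20 min. MIC taken as the lowest concentration with no yellow-to-blue colour change.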

[5] = test system: Staphylococcus aureus; experiment: Antimicrobial activity against epidemic methicillin-resistant Staphylococcus aureus 15 after 24 hrs by MTT assay; assay type: functional; conditions: Staphylococcus aureus, 15, 24 h; summary of the method: as §1
[6] = test system: Jurkat; experiment: Induction of apoptosis in human Jurkat 16 cells assessed as DNA fragments release from apoptotic nuclei at 20 ug/ml after 24 hrs by propidium iodide based flow cytometry analysis; assay type: functional, cell-based
Summary of the method: (§3)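 Cells grown in RPMI with 10% FCS and penicillin/streptomycin at 37 °C, 5% CO2. Treated 24 h at 20 µg/mL. Apoptotic DNA fragmentation measured as propidium iodide fluorescence by flow cytometry, reported as percentage of degraded DNA.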

[7] = test system: Escherichia coli; experiment: Antimicrobial activity against Escherichia coli NCTC 10418 after 24 hrs by MTT assay; assay type: functional; conditions: NCTC 10418, 24 h; summary of the method: as §2
[8] = test system: L1236; experiment: Induction of apoptosis in human L1236 cells assessed as DNA fragments release from apoptotic nuclei at 20 ug/ml after 24 hrs by propidium iodide based flow cytometry analysis; assay type: functional, cell-based; summary of the method: as §3
[9] = test system: Jurkat; experiment: Induction of apoptosis in human Jurkat 16 cells assessed as DNA fragments release from apoptotic nuclei after 48 hrs by propidium iodide based flow cytometry analysis; assay type: functional, cell-based
Summary of the method: (§4)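 Cells grown in RPMI with 10% FCS and penicillin/streptomycin at 37 °C, 5% CO2. Plated in duplicate and treated 48 h with increasing concentrations. DNA released from apoptotic nuclei stained with propidium iodide. Percentage DNA fragmentation quantified by flow cytometry.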

[10] = test system: L1236; experiment: Induction of apoptosis in human L1236 cells assessed as DNA fragments release from apoptotic nuclei at 50 ug/ml after 48 hrs by propidium iodide based flow cytometry analysis; assay type: functional, cell-based; summary of the method: as §4
[11] = test system: MDA-MB-231; experiment: Cytotoxicity against human MDA-MB-231 cells after 48 hrs by MTT assay; assay type: functional, cell-based; conditions: MDA-MB-231, 48 h
Summary of the method: (§5)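 U-87 MG cells in MEM and MDA-MB-231 cells in DMEM, each with 10% FBS, L-glutamine, non-essential amino acids and sodium pyruvate, kept at 5% CO2. Log-phase cells exposed to increasing drug concentrations for 24 h, then grown in fresh medium for a further 48 h. MTT added for 4 h, formazan dissolved in DMSO, absorbance read. Viability normalised to untreated wells after subtracting Triton-treated wells. IC50 derived.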

[12] = Cytotoxicity against human U87MG cells after 48 hrs by MTT assay; assay type: functional, cell-based, U-87MG ATCC; conditions: U-87 MG; summary of the method: as §5
[13] = test system: Jurkat; experiment: Induction of apoptosis in human Jurkat 16 cells assessed as DNA fragments release from apoptotic nuclei at 50 ug/ml after 48 hrs by propidium iodide based flow cytometry analysis; assay type: functional, cell-based; summary of the method: as §4

Compound	MIC [1]	MIC [2]	MIC [3]	MIC [4]	MIC [5]	Activity [6]	MIC [7]	Activity [8]	Activity [9]	Activity [10]	IC50 [11]	IC50 [12]	Activity [13]
Cn1cc(NC(=O)c2cc(NC(=O)CNC(=N)N)cn2C)cc1C(=O)NCCC(=N)N [NETROPSIN]	128 µg/mL (≈ 297 µM)	16 µg/mL (≈ 37.2 µM)	64 µg/mL (≈ 149 µM)										
COC(=O)Nc1coc(C(=O)Nc2coc(C(=O)NCCc3ccc(O)cc3)c2)c1 [PROXIMICIN B]	8 µg/mL (≈ 19.4 µM)	4 µg/mL (≈ 9.68 µM)	8 µg/mL (≈ 19.4 µM)	4 µg/mL (≈ 9.68 µM)	8 µg/mL (≈ 19.4 µM)	Active	> 128 µg/mL	Active	Dose-dependent effect				
COC(=O)Nc1coc(C(=O)Nc2coc(C(=O)NCCc3c[nH]c4ccccc34)c2)c1 [PROXIMICIN C]	> 256 µg/mL	> 256 µg/mL	> 256 µg/mL	> 128 µg/mL	> 128 µg/mL		> 128 µg/mL			inactive	11.4 µg/mL (≈ 26.1 µM)	12.7 µg/mL (≈ 29.1 µM)	Active
CN(C)[C@@H]1C(O)=C(C(N)=O)C(=O)[C@@]2(O)C(O)=C3C(=O)c4c(O)cccc4[C@@](C)(O)[C@H]3C[C@@H]12 [TETRACYCLINE]	0.5 µg/mL (≈ 1.13 µM)	0.25 µg/mL (≈ 0.563 µM)	0.5 µg/mL (≈ 1.13 µM)	4 µg/mL (≈ 9 µM)	0.12 µg/mL (≈ 0.27 µM)		0.12 µg/mL (≈ 0.27 µM)						
